Compound activity deposited in PubChem by Johns Hopkins Ion Channel Center.
A selection: hits, their analogues and other compounds. The true share with any hit is near 2.9%.
TRPC6 act – mouse TRPC6 channel activators, primary screen, cell-based, HEK293, membrane potential dye | HEK293-TRPC6 membrane potential dye fluorescence; hits give high values | B-score at 10 µM | 0.13% of 310,000 active;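 active means B-score of the integrated fluorescence ratio above library mean plus 3 SD, and starting fluorescence ratio within library mean plus 5 SD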;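 further: higher score means more depolarization so channel activation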
Kir21 block – inhibitors of mouse Kir2.1 inward-rectifier potassium channel; HEK293-Kir2.1, FluxOR thallium flux fluorescence; hits give low values; B-score at 10 µM; 0.85% of 310,000 active; AID 1672, 2009;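 active means fluorescence ratio B-score at or below minus 3 SD of library scores, with starting-brightness B-score within 2 SD, cut at about -4.2 in these data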;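 further: channel flux triggered by added potassium and thallium sulfate stimulus; B-score of peak minus minimum fluorescence over baseline after thallium stimulus; more negative B-score means stronger Kir2.1 block with less thallium influx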
Target sequence (P35561 whole entry, looked up): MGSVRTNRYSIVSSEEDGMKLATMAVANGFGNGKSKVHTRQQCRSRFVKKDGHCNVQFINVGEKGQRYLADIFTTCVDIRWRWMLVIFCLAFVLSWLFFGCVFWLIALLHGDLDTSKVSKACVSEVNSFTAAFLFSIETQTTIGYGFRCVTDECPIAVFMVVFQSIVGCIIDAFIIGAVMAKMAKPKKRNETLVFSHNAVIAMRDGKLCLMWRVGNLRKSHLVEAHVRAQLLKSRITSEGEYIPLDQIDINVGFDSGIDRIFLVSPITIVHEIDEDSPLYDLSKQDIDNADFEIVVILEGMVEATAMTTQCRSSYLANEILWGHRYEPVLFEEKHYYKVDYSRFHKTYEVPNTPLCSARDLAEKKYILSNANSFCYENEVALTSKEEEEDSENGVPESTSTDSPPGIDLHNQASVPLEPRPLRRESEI
TRPC4 PAM – positive allosteric modulators of TRPC4, primary screen, cell-based, mouse TRPC4beta, HEK293 mu-opioid, Fluo-4 calcium; AID 2227, 2009; B-score at 10 µM; DAMGO EC20, Fluo-4 Ca2+ flux; hits give high values; Short transient receptor potential channel 4 (Mus musculus), Q9QUQ5; 0.42% of 310,000 active;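 active means B-score of calcium response area above 5 SD of library B-scores, with initial fluorescence ratio within 5 SD of library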
TRPC6 inhibitor – mouse TRPC6 channel inhibitors, primary screen, cell-based, HEK293, membrane potential dye; B-score at 10 µM; Short transient receptor potential channel 6 (Mus musculus), Q61143; AID 2553, 2010; ACh-evoked depolarization; hits give low values; 1.1% of 310,000 active;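 active means B-score under library mean minus 3 SD, initial fluorescence not abnormally high, positive integrated signal ratio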;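 further: B-score derived from integrated fluorescence ratio over the kinetic read; more negative B-score means stronger inhibition of depolarization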
TRPC4 agonist – activators of mouse TRPC4 channel, primary screen, Fluo4 calcium, HEK293 TRPC4beta/mu-opioid cells; 0.49% of 310,000 active; Short transient receptor potential channel 4 (Mus musculus), Q9QUQ5; Fluo4 calcium fluorescence; hits give high values; B-score at 10 µM;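 active means B-score above 5 SD of library B-scores, and initial fluorescence ratio not above library mean plus 5 SD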;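 further: positive B-score marks a calcium rise read as TRPC4 activation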
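system = HEK293 cells stably co-expressing mouse TRPC4beta and mu-opioid receptor | schedule = Fluo4 dye loading 45 min at room temperature, 110 s recording | measure = B-scored integrated calcium fluorescence ratio | signal = Fluo4 calcium-sensitive dye fluorescence, kinetic, 1 Hz baseline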
TRPC4 inh – inhibitors of mouse TRPC4 channel, primary screen, Fluo4 calcium, HEK293 TRPC4beta/mu-opioid cells. DAMGO-evoked Fluo4 calcium flux; hits give low values. B-score at 10 µM. 0.39% of 300,000 active;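 active means B-score over 3 SD under the library average, no early fluorescence shift, positive overall ratio signal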
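material = TRPC4beta/mu-opioid receptor HEK293 cell line | probe or stimulus = sequential submaximal and maximal DAMGO stimulation | compound dosing = one concentration per compound | measured by = Fluo4 Ca2+ flux fluorescence | evaluation = integrated fluorescence ratio relative to baseline, converted to per-well B score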
TRPC4 sel inh 2 – second selectivity test of TRPC6 inhibitors: effect on mouse TRPC4. HEK293 TRPC4/MOR, membrane potential dye fluorescence; channel activated by saturating DAMGO dose. 42% of 920 active. shares compounds with TRPC6 inhibitor. inhibition, % at 10 µM;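 active means compounds whose fluorescence signal differed from control wells by over 3 SD, either direction, in both duplicate plates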
TRPC4 spec – mouse TRPC4 modulation by TRPC6 hits, confirmation, selectivity assay for TRPC6 inhibitor project, cell-based, HEK293 TRPC4/mu-opioid, membrane potential dye; shares compounds with TRPC6 inhibitor; membrane potential fluorescence; activity change, negative = inhibition, % at 10 µM; 61% of 920 active; AID 2777, 2010;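 active means rise or fall in signal beyond 3 SD of buffer-only wells in both replicate plates, either sign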;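 further: integrated kinetic ratio of fluorescence range over baseline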
HEK293 MPD ctr 2-1 – nonspecific membrane potential effects, parental HEK293, confirmation, counter-screen for TRPC6 inhibitor project, cell-based, second counter screen. signal change vs control, % at 10 µM. parental HEK293 membrane potential dye fluorescence; maximal acetylcholine challenge after compound addition. 31% of 920 active. AID 2779, 2010. shares compounds with TRPC6 inhibitor;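 active means membrane potential signal moving either way by over 3 SD of the maximum-effect control, in both duplicate plates, meaning non-specific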
HEK293 MPD ctr-1 – membrane potential modulation in parental HEK293, confirmation, counter-screen for TRPC6 inhibitor project, cell-based; shares compounds with TRPC6 inhibitor; parental HEK293 membrane potential dye fluorescence; membrane potential signal change, % at 10 µM; 60% of 920 active; AID 2780, 2010;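 active means membrane potential signal shifting up or down by more than 3 SD of buffer-only wells, on both duplicate plates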
HEK293 MPD ctr-2 – parental HEK293 membrane potential modulation, confirmation, counter-screen for TRPC6 modulator project, cell-based | shares compounds with TRPC6 inhibitor | membrane potential dye fluorescence | membrane potential signal change, % at 10 µM | 51% of 2,400 active | AID 488924, 2010;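 active means membrane potential signal moves up or down beyond 5 SD from buffer-only wells, on both duplicate plates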
HEK293 MPD ctr 2-2 – parental HEK293 nonspecific activity of TRPC6 modulators, second screen; shares compounds with TRPC6 inhibitor; membrane potential dye fluorescence; after compound, maximal acetylcholine stimulation; inhibition, % at 10 µM; 14% of 2,400 active; AID 488926;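 active means membrane potential signal drops by more than 5 SD from the mean control signal, in both duplicate plates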
TRPC4/MOR mod – TRPC4 modulation by TRPC6 hit compounds, confirmation, selectivity assay for TRPC6 modulator project, cell-based, HEK293 TRPC4/mu-opioid, membrane potential dye, mouse; shares compounds with TRPC6 inhibitor; percent change from control (negative = decrease, positive = increase), % at 10 µM; 69% of 2,400 active; membrane potential fluorescence;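 active means membrane potential signal moved up or down beyond 5 SD of buffer control wells, in both duplicate plates, actives on both sides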
TRPC4 ctr inh 2 – second selectivity test of TRPC6 modulators against mouse TRPC4 | shares compounds with TRPC6 inhibitor | HEK293 TRPC4/mu-opioid, membrane potential dye fluorescence; stimulated with maximal-effect DAMGO | inhibition, % at 10 µM | 55% of 2,400 active;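 active means drop in membrane potential signal beyond 5 SD of the control wells in both duplicate plates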;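 further: TRPC4 counter screen for TRPC6 hits run under conditions tuned for TRPC6 not TRPC4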
TRPC6 block conf – mouse TRPC6 channel inhibitors, confirmation, HEK293 cells, membrane potential dye, duplicate. shares compounds with TRPC6 inhibitor. ACh-evoked depolarization. inhibition, % at 10 µM. 43% of 3,300 active;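 active means fluorescence ratio falls more than 5 SD below the full-stimulation control mean, in both duplicate runs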;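 further: integrated fluorescence ratio of peak minus minimum over baseline after agonist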
TRPC6 act conf – mouse TRPC6 channel activators, confirmation, HEK293 cells, membrane potential dye, duplicate; shares compounds with TRPC6 inhibitor; HEK293-TRPC6 membrane potential dye fluorescence, FDSS; activation, % at 10 µM; 11% of 2,800 active; AID 488961, 2010;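 active means ratio signal rise beyond 5 SD above unstimulated control wells' mean, seen in both duplicate runs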
Of the large screens only hits and unclear results are named; the others gave an inactive call (follow-up assays come after a bar, where shown).

C=CCNC(=O)N1CCc2[nH]c3ccc(F)cc3c2C1	TRPC6 inhibitor -6.17 | HEK293 MPD ctr-2 240.0% | HEK293 MPD ctr 2-2 inactive | TRPC4/MOR mod 18.5% | TRPC4 ctr inh 2 inactive | TRPC6 block conf 82.5%
CCN1CCN(c2c(Cl)cccc2NC(=O)c2ccc([N+](=O)[O-])cc2)CC1	TRPC6 inhibitor -5.9, TRPC4 agonist 99 | HEK293 MPD ctr-2 -225.0% | HEK293 MPD ctr 2-2 inactive | TRPC4/MOR mod -34.5% | TRPC4 ctr inh 2 63.0% | TRPC6 block conf inactive | TRPC6 act conf inactive
C=C(C)Cn1c(C2CC(=O)N(Cc3ccccc3)C2)nc2ccccc21 (stereo not drawn)	none
COC(=O)c1ccccc1NC(=O)c1cc[n+](C)cc1	TRPC6 inhibitor -5.8 | HEK293 MPD ctr-2 -200.5% | HEK293 MPD ctr 2-2 inactive | TRPC4/MOR mod -33.0% | TRPC4 ctr inh 2 inactive | TRPC6 block conf inactive | TRPC6 act conf inactive
O=C(OCCN=C1NS(=O)(=O)c2ccccc21)c1ccco1	none
O=C1c2ccccc2C(=O)c2c(NCCCN(CCO)CCO)cccc21	TRPC6 inhibitor -12.6 | HEK293 MPD ctr-2 -304.0% | HEK293 MPD ctr 2-2 90.5% | TRPC4/MOR mod -49.0% | TRPC4 ctr inh 2 79.5% | TRPC6 block conf 76.5% | TRPC6 act conf inactive
